# In ChEMBL document CHEMBL4000184, “Synthesis of Novel c(AmpRGD)-Sunitinib Dual Conjugates as Molecular Tools Targeting the αvβ3 Integrin/VEGFR2 Couple and Impairing Tumor-Associated Angiogenesis” (J Med Chem, 2017):
# The source made the active and inactive calls. No cut-off for these calls is given here.
# What was measured:
# [1] = target: T1, Integrin alpha-V/beta-3 (Homo sapiens, UniProt P05106+P06756); assay: Inhibition of vitronectin binding to alphaVbeta3 in human EPC in presence of MnCl2 measured after 30 mins by crystal violet staining based cell adhesion assay
# In short: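 Plates coated overnight with vitronectin at 4 °C and blocked with PBS/1% BSA. EPCs in serum-free medium preincubated with compound (1–10000 nM) for 30 min at 37 °C with 2.0 mmol/L MnCl2. Plated at 5-6×10^4 cells/well for 1 h at 37 °C. Adherent cells stained with crystal violet, read at 540 nm; % inhibition vs untreated. Triplicate, repeated at least three times.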
# [2] = Drug uptake in human EPC at 1 uM measured after 1 hr in presence of alphaVbeta3 integrin ligand c(AmpRGD) amine by HPLC-ESI-MS/MS analysis; format: ADME, cell-based
# In short: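 EPCs detached with Accutase, resuspended in serum-free medium, and given compound at 1 μM with or without c(AmpRGD) amine at 100 μM. Incubated at 37 °C, 10% CO2, then washed by centrifugation. Pellets extracted with ethanol at 4 °C for 10 min; content measured by HPLC-ESI-MS/MS.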
# [3] = n-Octanol-buffer distribution coefficient, log D of the compound at pH 7.4 incubated for 4 hrs by HPLC-UV-vis based shake flask method; format: physicochemical
# In short: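 Shake-flask partition between n-octanol and 50 mM MOPS pH 7.4 (ionic strength 0.15 M, KCl) at 25 ± 3 °C. Phases pre-saturated and equilibrated 4 h in the dark; each phase analyzed by HPLC-UV-Vis. Mean of at least three runs with different volume ratios.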
# [4] = target: T1, Integrin alpha-V/beta-3; assay: Drug internalization in human EPC assessed as alphavbeta3-mediated drug uptake at 1 uM measured after 1 hr by HPLC-ESI-MS/MS analysis; format: ADME
# In short: (§1)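 Confluent EPCs in serum- and growth-factor-free medium received compound at 1 μM final for 1 h at 37 °C. Cells washed with PBS, then extracted immediately or 8 h later with ethanol at 4 °C. Extract measured by HPLC-ESI-MS/MS; protein by Bradford. Reported as nmol/mg protein; uptake rate as pmol/min/mg protein over the first hour. Triplicate.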
# Target sequence in this assay (P05106 27-788 limits assumed): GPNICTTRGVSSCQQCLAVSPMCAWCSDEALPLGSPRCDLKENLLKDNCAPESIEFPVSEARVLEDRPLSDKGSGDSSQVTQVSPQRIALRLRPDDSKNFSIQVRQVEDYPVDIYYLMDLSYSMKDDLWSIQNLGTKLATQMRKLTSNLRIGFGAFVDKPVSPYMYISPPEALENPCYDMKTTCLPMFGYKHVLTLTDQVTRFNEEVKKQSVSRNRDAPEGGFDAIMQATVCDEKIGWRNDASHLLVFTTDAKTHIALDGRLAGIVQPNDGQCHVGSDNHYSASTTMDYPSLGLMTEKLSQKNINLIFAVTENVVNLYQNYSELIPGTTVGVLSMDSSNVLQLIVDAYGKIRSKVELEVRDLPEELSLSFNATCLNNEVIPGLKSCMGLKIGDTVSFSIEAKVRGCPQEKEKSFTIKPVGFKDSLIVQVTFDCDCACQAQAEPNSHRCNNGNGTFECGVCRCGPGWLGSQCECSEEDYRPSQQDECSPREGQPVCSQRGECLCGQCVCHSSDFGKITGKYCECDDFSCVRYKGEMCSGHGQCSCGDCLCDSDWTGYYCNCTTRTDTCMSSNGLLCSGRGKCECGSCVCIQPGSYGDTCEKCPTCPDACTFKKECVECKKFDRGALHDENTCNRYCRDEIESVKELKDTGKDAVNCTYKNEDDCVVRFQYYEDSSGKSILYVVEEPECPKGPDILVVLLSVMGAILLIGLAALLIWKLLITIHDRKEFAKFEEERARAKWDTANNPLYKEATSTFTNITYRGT
# Target sequence in this assay (P06756 31-889 limits assumed): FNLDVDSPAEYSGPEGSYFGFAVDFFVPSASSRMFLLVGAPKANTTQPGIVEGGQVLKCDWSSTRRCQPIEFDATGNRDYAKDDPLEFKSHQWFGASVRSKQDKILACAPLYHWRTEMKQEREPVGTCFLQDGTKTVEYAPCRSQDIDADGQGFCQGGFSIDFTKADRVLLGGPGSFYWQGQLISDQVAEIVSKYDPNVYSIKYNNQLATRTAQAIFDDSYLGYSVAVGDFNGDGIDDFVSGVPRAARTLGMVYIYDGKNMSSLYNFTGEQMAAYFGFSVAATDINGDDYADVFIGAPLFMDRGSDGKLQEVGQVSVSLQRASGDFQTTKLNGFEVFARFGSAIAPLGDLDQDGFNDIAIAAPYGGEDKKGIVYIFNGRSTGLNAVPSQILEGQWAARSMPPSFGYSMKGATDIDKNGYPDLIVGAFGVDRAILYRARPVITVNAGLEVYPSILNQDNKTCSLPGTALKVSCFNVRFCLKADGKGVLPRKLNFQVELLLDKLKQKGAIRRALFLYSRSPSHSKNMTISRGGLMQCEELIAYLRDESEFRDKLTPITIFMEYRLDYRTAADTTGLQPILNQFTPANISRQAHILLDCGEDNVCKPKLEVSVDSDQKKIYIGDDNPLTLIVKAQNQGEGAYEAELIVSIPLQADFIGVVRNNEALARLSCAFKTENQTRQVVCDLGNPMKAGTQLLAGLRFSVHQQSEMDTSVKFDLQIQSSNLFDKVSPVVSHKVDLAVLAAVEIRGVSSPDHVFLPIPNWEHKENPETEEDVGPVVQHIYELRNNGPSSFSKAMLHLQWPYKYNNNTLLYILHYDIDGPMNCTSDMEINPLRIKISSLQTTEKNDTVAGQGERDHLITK
# Target sequence in this assay (P06756 891-1048 limits assumed): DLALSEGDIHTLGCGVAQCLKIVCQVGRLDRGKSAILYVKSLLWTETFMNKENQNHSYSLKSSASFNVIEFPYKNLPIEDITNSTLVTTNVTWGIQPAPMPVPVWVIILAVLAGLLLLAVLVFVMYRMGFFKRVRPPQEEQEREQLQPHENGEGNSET
# [5] = test system: EPC; assay: Inhibition of VEGF-A-induced cell proliferation in human EPC at 1 uM measured after 72 hrs by trypan blue exclusion assay; format: functional, cell-based
# In short: (§2)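 Human cord-blood EPCs seeded at 6,000 cells/well on gelatin, adhered 4 h in complete medium. Then placed in serum-free medium with VEGF-A 20 ng/mL and compound at 1 μM, re-added every 24 h. Cell number and viability measured by trypan blue exclusion at 24, 48 and 72 h. Triplicate, repeated at least three times.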
# [6] = Cytotoxicity against human EPC assessed as cell viability at 1 uM measured after 24 to 72 hrs by trypan blue exclusion assay; format: cell-based; in short: as §2
# [7] = test system: EPC; assay: Inhibition of VEGF-A-induced cell proliferation in human EPC at 1 uM measured after 48 hrs by trypan blue exclusion assay; format: functional, cell-based; in short: as §2
# [8] = Stability in human plasma assessed as compound remaining at 1 uM measured up to 8 hrs by HPLC-UV-Vis analysis; format: ADME, cell-free; conditions: read-out: Stability
# In short: (§3)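 Rat or human plasma diluted to 80% v/v with 100 mM PBS pH 7.4; compound at 1 μM final, 37 °C, protected from light. Aliquots sampled over time up to 8 h, quenched with two volumes MeCN, centrifuged, and analyzed by HPLC-UV-Vis for % compound remaining.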
# [9] = target: T2, Integrin alpha-5/beta-1 (Homo sapiens, UniProt P05556+P08648); assay: Displacement of biotinylated fibronectin from recombinant human integrin alpha5beta1 dark incubated for 3 hrs by solid-phase receptor binding assay; format: protein-complex assay
# In short: (§4)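 Recombinant human αvβ3 or α5β1 coated at 0.5 μg/mL overnight at 4 °C in Tris-HCl pH 7.4 buffer with Mn2+, Ca2+, Mg2+, then blocked with 1% BSA. Streptavidin-peroxidase read-out at 415 nm. Triplicate wells, nonlinear regression, run in duplicate.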
# [10] = target: T1, Integrin alpha-V/beta-3; assay: Displacement of biotinylated vitronectin from recombinant human integrin alphaVbeta3 dark incubated for 3 hrs by solid-phase receptor binding assay; format: protein-complex assay; in short: as §4
# Target sequence in this assay (P05106 27-788 limits assumed): as the sequence (P05106 27-788 limits assumed) above
# Target sequence in this assay (P06756 31-889 limits assumed): as the sequence (P06756 31-889 limits assumed) above
# Target sequence in this assay (P06756 891-1048 limits assumed): as the sequence (P06756 891-1048 limits assumed) above
# [11] = target: T1, Integrin alpha-V/beta-3; assay: Drug uptake in human EPC assessed as alphavbeta3-mediated drug uptake by measuring intracellular content per mg protein at 1 uM measured after 8 hr by HPLC-ESI-MS/MS analysis; format: ADME, cell-based; in short: as §1
# Target sequence in this assay (P05106 27-788 limits assumed): as the sequence (P05106 27-788 limits assumed) above
# Target sequence in this assay (P06756 31-889 limits assumed): as the sequence (P06756 31-889 limits assumed) above
# Target sequence in this assay (P06756 891-1048 limits assumed): as the sequence (P06756 891-1048 limits assumed) above
# [12] = target: T3, Vascular endothelial growth factor receptor 2 (Homo sapiens, UniProt P35968); conditions: at 1 µM
# [13] = target: T1, Integrin alpha-V/beta-3; assay: Drug internalization in human EPC assessed as alphavbeta3-mediated drug uptake by measuring intracellular content per mg protein at 1 uM measured after 1 hr by HPLC-ESI-MS/MS analysis; format: ADME, cell-based; in short: as §1
# Target sequence in this assay (P05106 27-788 limits assumed): as the sequence (P05106 27-788 limits assumed) above
# Target sequence in this assay (P06756 31-889 limits assumed): as the sequence (P06756 31-889 limits assumed) above
# Target sequence in this assay (P06756 891-1048 limits assumed): as the sequence (P06756 891-1048 limits assumed) above
# [14] = Inhibition of VEGF-A-induced cell proliferation in human EPC at 1 uM measured after 24 hrs by trypan blue exclusion assay relative to control; format: functional; in short: as §2
# [15] = target: T1, Integrin alpha-V/beta-3; assay: Drug internalization in human EPC assessed as alphavbeta3-mediated drug uptake per mg protein at 1 uM measured after 1 hr by HPLC-ESI-MS/MS analysis; format: ADME; in short: as §1
# Target sequence in this assay (P05106 27-788 limits assumed): as the sequence (P05106 27-788 limits assumed) above
# Target sequence in this assay (P06756 31-889 limits assumed): as the sequence (P06756 31-889 limits assumed) above
# Target sequence in this assay (P06756 891-1048 limits assumed): as the sequence (P06756 891-1048 limits assumed) above
# [16] = Stability in rat plasma assessed as compound remaining at 1 uM measured up to 8 hrs by HPLC-UV-Vis analysis; format: ADME, cell-free; conditions: read-out: Stability; in short: as §3
# [17] = test system: EPC; assay: Antiangiogenic activity in human EPC assessed as inhibition of VEGF-A induced tubule formation at 0.1 to 1 uM measured after 6 hrs by matrigel based phase contrast microscopic analysis; format: functional, cell-based
# In short: (§5)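 EPCs grown 24 h in EGM-2, trypsinized, resuspended in serum/growth-factor-free EGM-2 with VEGF-A 20 ng/mL plus compound (0.01, 0.1, 1.0 μM) and seeded on growth-factor-reduced Matrigel at 7×10^4 cells/well. Incubated 6 h at 37 °C, photographed by phase contrast. Loops counted in four random fields per well, given as % reduction vs untreated cells. Triplicate.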
# [18] = Antiangiogenic activity in human EPC assessed as inhibition of VEGF-A induced tubule formation at 10 nM measured after 6 hrs by matrigel based phase contrast microscopic analysis relative to control; format: functional; in short: as §5
# [19] = target: T2, Integrin alpha-5/beta-1; assay: Inhibition of alpha5beta1 (unknown origin); format: protein-complex assay
# [20] = target: T1, Integrin alpha-V/beta-3; assay: Displacement of biotinylated vitronectin from human integrin alphaVbeta3 measured after 3 hrs by solid-phase receptor binding assay; format: protein-complex assay
# In short: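 Recombinant human αvβ3 or α5β1 coated at 0.5 μg/mL overnight at 4 °C in Tris-HCl pH 7.4 buffer with Mn2+, Ca2+, Mg2+, then blocked with 1% BSA. Triplicate wells, nonlinear regression, run in duplicate.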
# Target sequence in this assay (P05106 27-788 limits assumed): as the sequence (P05106 27-788 limits assumed) above
# Target sequence in this assay (P06756 31-889 limits assumed): as the sequence (P06756 31-889 limits assumed) above
# Target sequence in this assay (P06756 891-1048 limits assumed): as the sequence (P06756 891-1048 limits assumed) above
# [21] = target: Integrin alpha-V/beta-5 (Homo sapiens, UniProt P06756+P18084); assay: Displacement of biotinylated vitronectin from human integrin alphaVbeta5 measured after 3 hrs by solid-phase receptor binding assay; format: protein-complex assay
# [22] = target: Platelet-derived growth factor receptor beta (Homo sapiens, UniProt P09619); assay: Inhibition of recombinant human PDGFRbeta expressed in insect cells using Ulight-Poly GAT[EAY(1:1:1)]n as substrate measured after 30 mins by LANCE method
# [23] = test system: Mus musculus; assay: In vivo antiangiogenic activity in EHS derived matrigel plug implanted FVB mouse assessed as inhibition of VEGF-A-induced angiogenesis at 10 mg/kg, by microscopic method
# [24] = target: T3, Vascular endothelial growth factor receptor 2; assay: Inhibition of recombinant human VEGFR2 expressed in Sf9 cells using Ulight-CAGAGAIETDKEYYTVKD as substrate measured after 60 mins by LANCE method
# [25] = target: T1, Integrin alpha-V/beta-3; conditions: 1 to 10000 nM
# T2 sequence (P05556 21-798 limits assumed): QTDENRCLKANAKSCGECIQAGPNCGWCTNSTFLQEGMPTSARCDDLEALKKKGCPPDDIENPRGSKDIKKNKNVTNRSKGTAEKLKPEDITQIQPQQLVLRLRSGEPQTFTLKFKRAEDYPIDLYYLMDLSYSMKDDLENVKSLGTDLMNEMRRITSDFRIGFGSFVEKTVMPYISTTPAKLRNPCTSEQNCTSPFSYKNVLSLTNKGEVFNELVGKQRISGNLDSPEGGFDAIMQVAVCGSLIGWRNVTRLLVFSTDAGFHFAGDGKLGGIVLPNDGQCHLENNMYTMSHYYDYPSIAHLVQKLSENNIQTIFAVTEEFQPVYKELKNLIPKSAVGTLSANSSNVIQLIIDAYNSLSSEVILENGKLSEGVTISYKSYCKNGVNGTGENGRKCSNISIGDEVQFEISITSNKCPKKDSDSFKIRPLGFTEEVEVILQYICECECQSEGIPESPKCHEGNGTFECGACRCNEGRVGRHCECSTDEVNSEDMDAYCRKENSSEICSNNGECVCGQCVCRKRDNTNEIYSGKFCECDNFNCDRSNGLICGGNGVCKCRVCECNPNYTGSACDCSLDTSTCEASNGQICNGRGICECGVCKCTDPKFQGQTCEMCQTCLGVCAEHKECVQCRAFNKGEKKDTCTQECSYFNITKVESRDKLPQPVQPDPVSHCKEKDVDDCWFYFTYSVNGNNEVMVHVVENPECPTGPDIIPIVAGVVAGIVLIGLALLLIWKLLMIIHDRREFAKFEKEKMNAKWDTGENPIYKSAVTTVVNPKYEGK
# T2 sequence (P08648 42-894 limits assumed): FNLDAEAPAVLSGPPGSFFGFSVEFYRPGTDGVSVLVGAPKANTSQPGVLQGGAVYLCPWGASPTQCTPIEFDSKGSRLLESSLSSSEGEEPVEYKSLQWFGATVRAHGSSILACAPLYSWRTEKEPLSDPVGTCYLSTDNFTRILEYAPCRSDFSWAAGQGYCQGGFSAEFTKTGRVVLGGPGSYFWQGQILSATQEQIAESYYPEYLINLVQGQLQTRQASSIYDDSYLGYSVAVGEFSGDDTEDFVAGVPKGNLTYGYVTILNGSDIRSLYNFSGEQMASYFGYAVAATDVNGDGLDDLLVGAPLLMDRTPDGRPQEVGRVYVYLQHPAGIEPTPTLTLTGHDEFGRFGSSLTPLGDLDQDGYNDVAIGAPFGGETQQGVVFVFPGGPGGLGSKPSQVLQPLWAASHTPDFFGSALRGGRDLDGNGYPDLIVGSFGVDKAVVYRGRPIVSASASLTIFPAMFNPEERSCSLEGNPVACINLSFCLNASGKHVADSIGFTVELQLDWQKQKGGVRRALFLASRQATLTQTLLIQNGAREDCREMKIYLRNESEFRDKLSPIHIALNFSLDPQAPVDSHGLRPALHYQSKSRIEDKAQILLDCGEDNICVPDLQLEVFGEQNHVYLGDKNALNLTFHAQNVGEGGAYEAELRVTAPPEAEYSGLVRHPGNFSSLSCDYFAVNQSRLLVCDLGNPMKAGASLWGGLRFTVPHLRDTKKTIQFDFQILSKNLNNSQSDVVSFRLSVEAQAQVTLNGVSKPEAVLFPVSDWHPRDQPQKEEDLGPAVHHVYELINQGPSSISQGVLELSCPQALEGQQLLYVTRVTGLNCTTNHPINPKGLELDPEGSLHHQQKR
# T2 sequence (P08648 895-1049 limits assumed): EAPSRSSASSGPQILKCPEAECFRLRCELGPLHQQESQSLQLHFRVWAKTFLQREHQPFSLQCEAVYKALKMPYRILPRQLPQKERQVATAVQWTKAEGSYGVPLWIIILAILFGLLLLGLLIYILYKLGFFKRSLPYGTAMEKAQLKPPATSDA
Structure (SMILES),IC50 [1] [nM],Drug uptake [2],logD at 4 h [3],log(activity) [4],inhibition [5],Activity [6],inhibition [7],"remaining at 8 h, 1 µM [8] [%]",IC50 [9] [nM],IC50 [10] [nM],Drug uptake [11] [nmol/mg],inhibition [12],Drug uptake [13] [nmol/mg],inhibition at 1 µM [14] [%],Drug uptake [15] [pmol/min],"remaining at 8 h, 1 µM [16] [%]",inhibition [1],inhibition [17],inhibition at 0.01 µM [18] [%],inhibition [23],further results
CCN(CCNC(=O)c1c(C)[nH]c(/C=C2\C(=O)Nc3ccc(F)cc32)c1C)CCOCCOCCOCc1cn(CCCCN2C[C@@H]3C[C@H]2C(=O)N[C@@H](CCCNC(=N)N)C(=O)NCC(=O)N[C@@H](CC(=O)O)C(=O)N3)nn1,10000,Not Active,-2.56,0.9,inactive,Non-Toxic,Active,107,101,5.1,0.43,Active,0.48,24,8,104,–,–,–,–,–
Cc1[nH]c(/C=C2\C(=O)Nc3ccc(F)cc32)c(C)c1C(=O)NCCNC(=O)CCc1cn(CCCCN2C[C@@H]3C[C@H]2C(=O)N[C@@H](CCCNC(=N)N)C(=O)NCC(=O)N[C@@H](CC(=O)O)C(=O)N3)nn1,500,–,-2.03,0.64,inactive,Non-Toxic,Active,99,30.7,1.24,0.22,Active,0.26,46,4.3,88.2,Dose-dependent effect,Active,52,–,–
N=C(N)NCCC[C@@H]1NC(=O)[C@@H]2C[C@@H](CN2CCN)NC(=O)[C@H](CC(=O)O)NC(=O)CNC1=O,–,–,–,–,–,–,–,–,–,–,–,–,–,–,–,–,–,–,–,–,IC50 [19]: 152 nM; IC50 [20]: 6.1 nM; IC50 [21]: 315 nM
CCN(CCNC(=O)c1c(C)[nH]c(/C=C2\C(=O)Nc3ccc(F)cc32)c1C)CCOCCOCCNC(=O)c1cc(OCc2cn(CCCCN3C[C@@H]4C[C@H]3C(=O)N[C@@H](CCCNC(=N)N)C(=O)NCC(=O)N[C@@H](CC(=O)O)C(=O)N4)nn2)cc(OCc2cn(CCCCN3C[C@@H]4C[C@H]3C(=O)N[C@@H](CCCNC(=N)N)C(=O)NCC(=O)N[C@@H](CC(=O)O)C(=O)N4)nn2)c1,500,Not Active,-3.02,1.19,Active,Non-Toxic,Active,98.6,95.8,3.8,0.54,Active,0.94,41,15.7,109,Dose-dependent effect,Active,43,Active,IC50 [22]: 9 nM; IC50 [24]: 420 nM
CCN(CC)CCNC(=O)c1c(C)[nH]c(/C=C2\C(=O)Nc3ccc(F)cc32)c1C [SUNITINIB],–,–,2.51,–,Active,Non-Toxic,Active,102,–,–,2.9,–,5.72,33,–,97.3,–,–,30,Active,inhibition [25]: inactive
